Columns and labels:
Rattus norvegicus = organism: Rattus norvegicus; experiment: Selectivity ratio of Ki for mu opioid receptor in rat cerebrum membranes to Ki for delta opioid receptor in rat cerebrum membranes; type: cell membranes; conditions: Membrane
Procedure, shortened: (§1)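 Rat cerebrum membranes; mu sites labelled with [³H]DAMGO and delta sites with [³H]DADLE, displaced by varying test concentrations. Nonspecific binding was defined with unlabeled levallorphan. Ki was derived from displacement data using the Cheng–Prusoff equation.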

[1] = molecular target: T1, Delta-type opioid receptor (Homo sapiens, UniProt P41143); experiment: Agonist activity at human recombinant delta opioid receptor expressed in human HEK293 cells by [35S]GTPgammaS binding assay; type: functional, cell-based
T1 sequence (P41143 whole entry): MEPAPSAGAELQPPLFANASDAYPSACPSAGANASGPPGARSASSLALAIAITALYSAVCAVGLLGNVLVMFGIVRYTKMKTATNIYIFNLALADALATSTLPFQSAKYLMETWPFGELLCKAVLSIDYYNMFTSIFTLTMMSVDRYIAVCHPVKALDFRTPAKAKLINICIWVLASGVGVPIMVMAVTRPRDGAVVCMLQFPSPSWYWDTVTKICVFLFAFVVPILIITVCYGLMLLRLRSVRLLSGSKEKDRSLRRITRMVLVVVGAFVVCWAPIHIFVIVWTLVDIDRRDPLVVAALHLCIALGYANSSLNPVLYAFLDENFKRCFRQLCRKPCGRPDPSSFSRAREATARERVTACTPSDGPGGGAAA

[2] = molecular target: T2, Kappa-type opioid receptor (Cavia porcellus, UniProt P41144); experiment: Displacement of [3H]U-69,593 from kappa opioid receptor in guinea pig cerebrum membranes; type: cell membranes, Membrane
T2 sequence (P41144 whole entry): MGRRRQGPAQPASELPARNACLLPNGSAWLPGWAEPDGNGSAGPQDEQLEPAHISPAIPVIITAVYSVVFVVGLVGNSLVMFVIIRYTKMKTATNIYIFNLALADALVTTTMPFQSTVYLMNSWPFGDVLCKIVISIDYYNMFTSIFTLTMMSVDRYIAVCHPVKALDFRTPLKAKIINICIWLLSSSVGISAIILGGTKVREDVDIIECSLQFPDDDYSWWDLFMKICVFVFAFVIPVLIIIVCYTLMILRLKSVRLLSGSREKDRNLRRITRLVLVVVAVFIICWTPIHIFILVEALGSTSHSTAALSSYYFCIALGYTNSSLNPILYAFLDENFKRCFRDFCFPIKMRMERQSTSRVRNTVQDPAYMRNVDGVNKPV
Procedure, shortened: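 Kappa binding used guinea pig cerebrum membranes labelled with [³H]U-69,593 and displaced by test compound. Nonspecific binding was taken with […] unlabeled U-69,593. Ki was obtained via Cheng–Prusoff.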

[3] = Selectivity ratio of Ki for kappa opioid receptor in guinea pig cerebrum membranes to Ki for delta opioid receptor in rat cerebrum membranes; type: cell membranes; conditions: Membrane
Mu-type opioid receptor [4] = molecular target: Mu-type opioid receptor (Rattus norvegicus, UniProt P33535); experiment: Displacement of [3H]DAMGO from mu opioid receptor in rat cerebrum membranes; type: cell membranes, Membrane; procedure, shortened: as §1
Sequence of Mu-type opioid receptor (Rattus norvegicus, UniProt P33535) (P33535 whole entry): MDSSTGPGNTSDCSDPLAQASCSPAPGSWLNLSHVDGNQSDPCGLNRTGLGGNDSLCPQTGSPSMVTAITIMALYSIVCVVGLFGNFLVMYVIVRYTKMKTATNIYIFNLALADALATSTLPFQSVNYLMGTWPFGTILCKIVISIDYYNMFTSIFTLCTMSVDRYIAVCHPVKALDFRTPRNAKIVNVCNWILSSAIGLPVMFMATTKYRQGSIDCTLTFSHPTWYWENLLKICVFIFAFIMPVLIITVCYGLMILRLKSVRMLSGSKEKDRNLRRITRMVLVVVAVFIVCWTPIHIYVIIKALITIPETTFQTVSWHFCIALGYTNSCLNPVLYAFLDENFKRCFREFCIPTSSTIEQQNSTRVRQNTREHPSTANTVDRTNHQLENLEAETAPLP

[5] = molecular target: Delta-type opioid receptor (Rattus norvegicus, UniProt P33533); experiment: Displacement of [3H]DADLE from delta opioid receptor in rat cerebrum membranes; type: cell membranes, Membrane; procedure, shortened: as §1
Sequence of Delta-type opioid receptor (Rattus norvegicus, UniProt P33533) (P33533 whole entry): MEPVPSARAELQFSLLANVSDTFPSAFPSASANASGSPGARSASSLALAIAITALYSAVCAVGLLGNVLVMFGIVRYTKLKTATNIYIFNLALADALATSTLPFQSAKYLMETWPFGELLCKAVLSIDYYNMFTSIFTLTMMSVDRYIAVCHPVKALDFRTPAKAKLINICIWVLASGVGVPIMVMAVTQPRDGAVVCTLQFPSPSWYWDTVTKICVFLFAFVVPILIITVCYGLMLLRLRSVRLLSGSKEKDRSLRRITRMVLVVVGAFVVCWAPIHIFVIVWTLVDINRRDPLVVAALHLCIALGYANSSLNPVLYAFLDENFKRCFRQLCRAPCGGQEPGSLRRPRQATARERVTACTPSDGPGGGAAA

[6] = molecular target: T1, Delta-type opioid receptor; experiment: Ratio of SNC80 EC50 to compound EC50 for human recombinant delta opioid receptor expressed in human HEK293 cells; type: cell-based
[7] = molecular target: T1, Delta-type opioid receptor; experiment: Ratio of (-)TAN-67 EC50 to compound EC50 for human recombinant delta opioid receptor expressed in human HEK293 cells; type: cell-based
Procedure, shortened: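 [³⁵S]GTPγS binding used purchased HEK-293 membranes carrying human recombinant delta receptor. Incubation buffer was 50 mM Tris, 1 mM EDTA, 12.5 mM MgCl₂, 100 mM NaCl and 0.5% BSA. It contained GDP, 0.1 nM [³⁵S]GTPγS and graded compound concentrations. (−)-TAN-67 served as the standard delta agonist.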

[8] = molecular target: T2, Kappa-type opioid receptor; experiment: Displacement of [3H]U-69,593 from kappa opioid receptor in guinea pig cerebellum membranes; type: cell membranes, Membrane
Mu-type opioid receptor [9] = molecular target: Mu-type opioid receptor (Mus musculus, UniProt P42866); experiment: Displacement of [3H]DAMGO from mu opioid receptor in mouse whole brain membranes without cerebellum; type: cell membranes, Membrane
Sequence of Mu-type opioid receptor (Mus musculus, UniProt P42866) (P42866 whole entry): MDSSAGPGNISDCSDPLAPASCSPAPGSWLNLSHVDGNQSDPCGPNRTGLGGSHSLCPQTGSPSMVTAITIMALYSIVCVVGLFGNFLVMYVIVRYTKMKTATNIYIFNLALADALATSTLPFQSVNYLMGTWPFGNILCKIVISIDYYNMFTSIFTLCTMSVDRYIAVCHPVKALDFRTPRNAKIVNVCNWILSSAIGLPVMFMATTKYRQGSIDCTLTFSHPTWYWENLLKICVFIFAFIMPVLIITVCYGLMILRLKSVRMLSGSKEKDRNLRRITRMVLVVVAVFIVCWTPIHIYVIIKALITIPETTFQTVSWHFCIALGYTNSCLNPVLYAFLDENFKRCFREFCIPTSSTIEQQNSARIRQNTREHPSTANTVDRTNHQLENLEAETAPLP

[10] = molecular target: Delta-type opioid receptor (Mus musculus, UniProt P32300); experiment: Displacement of [3H]DPDPE from delta opioid receptor in mouse whole brain membranes without cerebellum; type: cell membranes, Membrane
Sequence of Delta-type opioid receptor (Mus musculus, UniProt P32300) (P32300 whole entry): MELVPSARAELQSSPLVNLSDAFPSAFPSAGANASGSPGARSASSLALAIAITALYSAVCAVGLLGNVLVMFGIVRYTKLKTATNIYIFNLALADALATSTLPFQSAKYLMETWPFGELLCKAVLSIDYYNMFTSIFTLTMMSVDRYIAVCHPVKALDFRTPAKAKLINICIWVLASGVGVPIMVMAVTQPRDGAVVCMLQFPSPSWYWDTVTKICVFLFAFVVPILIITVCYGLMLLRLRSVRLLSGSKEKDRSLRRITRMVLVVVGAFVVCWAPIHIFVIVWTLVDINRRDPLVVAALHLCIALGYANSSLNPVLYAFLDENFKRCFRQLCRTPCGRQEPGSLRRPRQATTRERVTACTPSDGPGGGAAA

SMILES | Ratio Ki (Rattus norvegicus) | EC50 [1] [nM] | Ki [2] [nM] | Ratio Ki [3] | Ki (Mu-type opioid receptor [4]) [nM] | Ki [5] [nM] | Ratio EC50 [6] | Ratio EC50 [7] | Ki [8] [nM] | Ki (Mu-type opioid receptor [9]) [nM] | Ki [10] [nM]
CC(C)CN1CC[C@]23Cc4nc5ccccc5cc4C[C@H]2[C@H]1Cc1cccc(O)c13 | 265 | 2.34 | 516 | 423 | 323 | 1.22 |  |  |  |  | 
Oc1ccc2c(c1)[C@]13CCN(CC4CC4)[C@H](C2)[C@@H]1Cc1cc2ccccc2nc1C3 | 4.1 |  |  | 1.9 |  |  | 10 | 10 |  |  | 
CN1CC[C@]23Cc4nc5ccccc5cc4C[C@H]2[C@H]1Cc1cccc(O)c13 | 51.8 | 1.77 | 263 | 263 | 51.8 | 1 |  |  |  |  | 
CN1CC[C@]23Cc4nc5ccccc5cc4C[C@H]2[C@H]1Cc1ccc(O)cc13 | 82.4 |  |  | 72.9 |  |  | 10 | 10 | 14.3 | 23.2 | 0.29
CN1CC[C@]2(c3cccc(O)c3)Cc3nc4ccccc4cc3C[C@H]2C1 | 197 |  |  | 509 |  |  |  |  |  |  | 
Oc1ccc2c(c1)[C@]13CCN(CC4CCC4)[C@H](C2)[C@@H]1Cc1cc2ccccc2nc1C3 |  |  |  |  |  |  |  |  | 1.07 | 6.31 | 0.12
CC(C)CN1CC[C@]23Cc4nc5ccccc5cc4C[C@H]2[C@H]1Cc1ccc(O)cc13 | 124 |  |  | 23.2 |  |  | 10 | 10 |  |  | 
Oc1ccc2c(c1)[C@]13CCN(CCc4ccccc4)[C@H](C2)[C@@H]1Cc1cc2ccccc2nc1C3 |  |  |  |  |  |  |  |  | 17.9 | 12.5 | 4.68
Oc1ccc2c3c1O[C@H]1c4nc5ccccc5cc4C[C@H]4[C@@H](C2)N(CC2CC2)CC[C@]314 | 30.2 |  | 14.8 | 34.4 | 13 | 0.43 |  |  |  |  | 
Oc1cccc2c1[C@]13CCN(CC4CC4)[C@H](C2)[C@@H]1Cc1cc2ccccc2nc1C3 | 548 | 0.19 | 17.5 | 64.8 | 148 | 0.27 |  |  |  |  | 
Oc1ccc2c(c1)[C@]13CCN(Cc4ccccc4)[C@H](C2)[C@@H]1Cc1cc2ccccc2nc1C3 |  |  |  |  |  |  |  |  | 50 | 76.9 | 12.4
Oc1ccc2c(c1)[C@]13CCN(CC4CCCC4)[C@H](C2)[C@@H]1Cc1cc2ccccc2nc1C3 |  |  |  |  |  |  |  |  | 3.54 | 20.1 | 0.35

Reference: ChEMBL document CHEMBL1926591, “Synthesis of quinolinomorphinan-4-ol derivatives as δ opioid receptor agonists” (Bioorg Med Chem, 2012)
